NRP1-CendR mod = modulators of CendR peptide binding to NRP-1, primary screen, biochemical, fluorescence polarization, uHTS | inhibition, % at 25 µM | 0.85% of 360,000 active | Neuropilin-1 (Homo sapiens), O14786 | FAM-RPARPAR peptide binding to NRP-1;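 active = inhibition or corrected inhibition above about 18%, plus a signal ratio from 0.5 to 1.5, limit read from the data, passing the limit was not always enough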
CRFBP-R2 block = antagonists of CRF-BP/CRF-R2 complex, primary screen, cell-based, HEK293, calcium dye fluorescence, uHTS. CRF-induced calcium fluorescence. inhibition, % at 11.8 µM. 0.59% of 350,000 active;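 active = inhibition of the ligand-induced calcium signal above about 50% at the single tested concentration, limit read from the data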
proKLK7 act = proKLK7 zymogen activators, primary screen, biochemical, fluorescence intensity. Kallikrein-7 (Homo sapiens), P49862. purified proKLK7, EDANS-DABCYL substrate fluorescence; 100% is mature enzyme control, 0% vehicle. activation, % at 7 µM. 0.9% of 370,000 active. AID 652039, 2013;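 active = activation above the mean of all tested compounds plus 3 SD, computed per campaign excluding outliers beyond control limits, cut at about 13% in these data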
Target sequence (P49862 whole entry, looked up): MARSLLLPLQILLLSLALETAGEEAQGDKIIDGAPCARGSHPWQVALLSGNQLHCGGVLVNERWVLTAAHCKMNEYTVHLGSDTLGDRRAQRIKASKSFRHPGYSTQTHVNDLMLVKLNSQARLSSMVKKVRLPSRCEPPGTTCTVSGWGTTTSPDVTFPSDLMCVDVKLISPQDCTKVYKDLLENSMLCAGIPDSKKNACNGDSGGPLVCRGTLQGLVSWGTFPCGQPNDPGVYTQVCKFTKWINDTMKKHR
DDE Tn7 FP inh = inhibitors of Tn7 peptide binding to fibrin DD(E), primary screen, biochemical, fluorescence polarization, human fibrin, Tn7 probe; Fibrinogen beta chain (Homo sapiens), P02675; FP displacement of FITC-Tn7 peptide from fibrin DD(E); 0% = median of compound wells per plate; inhibition, % at 8.3 µM; 0.13% of 370,000 active; AID 720508, 2013;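 active = inhibition above the mean of compounds falling within the control limits plus 3 SD of them, cut at about 14% in these data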;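 also: 0% = plate median of compound wells and 100% = 10 µM Aha-Tn7 peptide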
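Assay system: human fibrin DD(E). Input: DD(E) 2 µM final. Medium: Tris buffer with calcium and detergent, pH 7.8. Compound dosing: single point at 8.3 µM. Timing: 10 min plus 3 h, room temperature. Technique: fluorescence polarization of the labelled Tn7 tracer. Read-out: percent inhibition. Replicates: singlicate testing.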
DDE Tn6 FP inh = inhibitors of Tn6 peptide binding to fibrin DD(E), primary screen, biochemical, fluorescence polarization, human fibrin, Tn6 probe. inhibition, % at 8.3 µM. Fibrin DD(E) TRITC-Tn6 fluorescence polarization displacement. AID 720509, 2013. 0.21% of 370,000 active;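 active = inhibition above a per-campaign cutoff: mean of compounds within control limits plus 3 SD, cut at about 15% in these data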;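 also: 0% = median of all compound wells on the plate and 100% = blocking peptide control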
CRFR2-BP ag = agonists of CRF-BP/CRF-R2 complex, primary screen, cell-based, HEK293, calcium dye fluorescence, uHTS; CRF-binding protein / CRF receptor 2 complex (human); calcium dye fluorescence (FLIPR); percent of saturating CRF peptide response; activation, % at 13.2 µM; 0.46% of 350,000 active;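 active = activation of at least 50%, plus an integration ratio under a set limit after plate pattern correction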;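 also: plate controls were neutral control wells without compound for no effect and CRF at EC100 for full effect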
Numbers without * were called inactive; · = no result given; ! = not confirmed by another sample. Only some compounds are listed: those with a hit (about 2.9% of all), similar ones and a draw of the others.

SMILES	NRP1-CendR mod	CRFBP-R2 block	proKLK7 act	DDE Tn7 FP inh	DDE Tn6 FP inh	CRFR2-BP ag
COc1ccc(-c2cc(-c3nnc(SCC(=O)Nc4cccc(Cl)c4C)n3N)[nH]n2)cc1	·	·	0	-1	-7	·
CC1CCN(C(=O)CSc2nncn2-c2ccccn2)CC1	2	-29	0	-6	-3	1
Cc1nc2nc(CSc3nnc(C)s3)cc(=O)n2[nH]1	24*!	4	0	-3	2	-2
C[C@H](CO)N1C[C@H](C)[C@@H](CN(C)Cc2ccc(C(=O)O)cc2)Oc2c(NC(=O)Cc3ccccc3)cccc2C1=O	30*	0	-1	-1	-8	-1
COc1ccc(C(=O)Nc2cc(=O)n(C)c(=O)n2C)cc1	1	104*	0	4	-4	0
Cc1ccc(-c2cc(C(=O)NCc3ccccn3)c3ccccc3n2)cc1C	0	111*	-10	1	5	-3
OC(CN1CCCCC1)Cn1c2ccccc2c2ccccc21 (stereo not drawn)	-1	-9	0	8	4	0
C[C@H](NC(=O)c1[nH]cnc1C(=O)Nc1ccc(Cl)cc1)c1ccccc1	37*	-9	0	0	-4	0
Cc1cn2c(N)c(/C=C3\C=Nc4ccccc43)c(=O)nc2s1	-8	13	1	-6	4	1
Cc1ccc(NC(=O)COc2ncnc3c(Cl)cc(Cl)cc23)cc1[N+](=O)[O-]	25*	1	0	10	-1	-1
O=S1(=O)CCOC[C@H](Cc2ccccc2)N1Cc1ccc(F)cc1	10	-6	0	2	-1	-1
Cc1cc(C(=O)N/N=C/C=C/c2ccc3c(c2)OCO3)n[nH]1	27*	-4	-3	-7	-2	-1
Cc1cc2nc(-c3ccc(SCC(=O)Nc4ccc(S(=O)(=O)NC5CC5)cc4)nc3)[nH]c2cc1C	-42	18	-31	-6	29*	4
COCc1cc(N2CCN(C(=O)OC(C)(C)C)C[C@@H]2C)ccc1N1CC[C@@H](O)C1	·	·	1	-6	4	·
CCOc1ccccc1C1CC(=O)NC2=C1C(=O)CC(C)(C)C2 (stereo not drawn)	26*	16	0	-2	7	-1
CCOc1cccc(C(=O)Nc2ccc(N(CC)CC)cc2)c1	-4	-16	1	8	-4	-1
Nc1nc2nccc(-c3ccccn3)n2n1	-3	-11	11	-1	-5	3
CC(=O)c1ccc2noc(-c3ccc(Cl)cc3)c2c1	-21	-17	-1	4	-1	0
O=C(NCCc1ccccc1)C1CCN(S(=O)(=O)c2cccc3nonc23)CC1	1	-1	1	-8	6	1
COc1cc2c(cc1OC)/C(=C/C(=O)c1ccc(OC)c([N+](=O)[O-])c1)NCC2	-1	57*	4	-1	-5	0
CCN(CC)C(=O)CC[C@H]1CC[C@]2(CCCN(Cc3ccc(OC)cc3)C2)O1	·	·	-1	-3	6	·

From PubChem
